Tests used:
[1] = Displacement of [3H]2BFI from I2 imidazoline binding site in rat brain membrane; format: cell membranes
Procedure, shortened: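 Rat whole-brain membranes (about 300 µg protein) incubated to equilibrium (30 min, room temperature) with 1 nM [3H]2-BFI and increasing compound concentrations in 50 mM Tris–HCl, 1 mM MgCl2, pH 7.4. Nonspecific binding defined with 10 µM BU224. Filtration, scintillation counting. At least six concentrations; IC50 converted to Ki by Cheng–Prusoff; 3–5 experiments in triplicate.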

[2] = biological target: T1, Adrenergic receptor alpha-2 (Rattus norvegicus, UniProt P22086+P19328+P22909); experiment: Displacement of [3H]RX821002 from alpha2 adrenergic receptor in rat brain membrane; format: cell membranes
T1 sequence (P22086 whole entry): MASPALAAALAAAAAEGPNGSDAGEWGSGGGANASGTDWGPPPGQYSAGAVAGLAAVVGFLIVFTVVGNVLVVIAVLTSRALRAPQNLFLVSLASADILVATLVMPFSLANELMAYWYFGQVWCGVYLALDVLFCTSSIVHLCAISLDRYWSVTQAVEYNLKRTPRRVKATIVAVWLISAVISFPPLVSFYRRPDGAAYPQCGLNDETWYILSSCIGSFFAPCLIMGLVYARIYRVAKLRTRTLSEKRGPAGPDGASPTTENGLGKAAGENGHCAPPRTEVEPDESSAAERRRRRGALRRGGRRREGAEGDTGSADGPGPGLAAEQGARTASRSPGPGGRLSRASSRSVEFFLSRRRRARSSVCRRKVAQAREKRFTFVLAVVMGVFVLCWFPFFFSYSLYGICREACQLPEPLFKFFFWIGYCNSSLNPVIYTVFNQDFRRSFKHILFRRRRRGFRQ
T1 sequence (P19328 whole entry): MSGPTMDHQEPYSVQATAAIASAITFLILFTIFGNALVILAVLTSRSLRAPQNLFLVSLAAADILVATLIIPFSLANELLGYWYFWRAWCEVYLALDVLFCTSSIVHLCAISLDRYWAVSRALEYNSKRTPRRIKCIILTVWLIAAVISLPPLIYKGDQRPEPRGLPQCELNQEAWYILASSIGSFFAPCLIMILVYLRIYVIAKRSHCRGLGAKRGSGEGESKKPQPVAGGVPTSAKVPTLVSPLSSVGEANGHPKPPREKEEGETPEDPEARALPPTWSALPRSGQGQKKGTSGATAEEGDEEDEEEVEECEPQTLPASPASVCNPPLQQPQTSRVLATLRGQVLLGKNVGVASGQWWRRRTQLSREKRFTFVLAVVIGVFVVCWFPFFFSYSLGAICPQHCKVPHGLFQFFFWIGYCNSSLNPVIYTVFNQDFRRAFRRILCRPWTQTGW
T1 sequence (P22909 whole entry): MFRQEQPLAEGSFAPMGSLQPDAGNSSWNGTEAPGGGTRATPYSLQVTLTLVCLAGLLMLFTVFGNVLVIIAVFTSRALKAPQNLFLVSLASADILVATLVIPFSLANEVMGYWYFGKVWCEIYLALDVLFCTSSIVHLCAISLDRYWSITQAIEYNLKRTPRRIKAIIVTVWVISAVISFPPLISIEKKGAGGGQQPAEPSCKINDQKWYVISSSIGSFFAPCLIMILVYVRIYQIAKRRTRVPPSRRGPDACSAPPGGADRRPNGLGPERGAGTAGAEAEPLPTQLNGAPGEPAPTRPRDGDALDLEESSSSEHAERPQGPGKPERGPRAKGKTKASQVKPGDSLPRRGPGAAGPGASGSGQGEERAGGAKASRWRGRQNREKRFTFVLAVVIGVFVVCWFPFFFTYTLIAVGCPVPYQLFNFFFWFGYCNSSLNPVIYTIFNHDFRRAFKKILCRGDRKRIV

[3] = Displacement of [3H]YM-09-151-2 from D2-like receptor in pig striatal membrane; format: cell membranes, Sus scrofa, Striatum
Procedure, shortened: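 Pig striatal membranes (about 200 µg protein) in Tris–HCl pH 7.4 with protease inhibitors, incubated to equilibrium (60 min, 30 °C) with 0.3 nM [3H]YM-09-151-2 and at least six compound concentrations. Nonspecific binding defined with 2.5 mM dopamine. Filtration, scintillation counting. IC50 converted to Ki by Cheng–Prusoff; 3–5 experiments in triplicate. Radioligand Kd 0.40 nM.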

[4] = Agonist activity at D2-like receptor in pig striatal membrane assessed as [35S]GTPgammaS binding; format: functional, cell membranes, Sus scrofa, Striatum
Procedure, shortened: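 Porcine striatal membranes incubated 60 min at 30 °C in 50 mM Tris–HCl pH 7.4 with GDP, 5 mM MgCl2, 0.1 mM EDTA, 0.2 mM EGTA, 0.2 mM DTT, 150 mM NaCl, 0.2 nM [35S]GTPγS and six compound concentrations. Nonspecific binding defined with unlabeled GTPγS. Filtration, scintillation counting. EC50 by nonlinear regression, three independent experiments. Intrinsic activity set relative to dopamine %Emax = 1.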

Rattus norvegicus [5] = experiment: Anxiolytic-like activity in Wistar rat assessed as ambulatory activity at 0.0149 uM/kg, icv by open field test; format: functional
Procedure, shortened: (§1)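 Male Wistar rats (200–225 g, 8 per group) given ip zolazepam/tiletamine anaesthesia before a cannula was implanted in the right lateral ventricle. Compound given icv at 0.0149 µM/kg; controls received physiological solution. Open field with two photocell rows: lower-row breaks counted as ambulatory episodes, upper-row breaks as rearing. Read-out is the % of episodes in the central area, mean ± SE.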

Rattus norvegicus [6] = experiment: Anxiolytic-like activity in Wistar rat assessed as rearing activity at 0.0149 uM/kg, icv by open field test; format: functional; procedure, shortened: as §1
[7] = Displacement of [3H]SCH23390 from dopamine D1-like receptor pig striatal membrane

SMILES	Ki [1] [µM]	Ki [2] [µM]	Ki [3] [µM]	EC50 [4] [µM]	Activity (Rattus norvegicus [5]) [%]	Activity (Rattus norvegicus [6]) [%]	Kd [7] [µM]
Oc1ccc2oc(C3=NCCN3)cc2c1	0.0881	2.95	> 100	–	–	–	–
CN1CCN=C1c1cc2cc(O)ccc2o1	–	–	> 100	–	–	–	–
CCN1CCN=C1c1cc2cc(O)ccc2o1	> 100	25.5	> 100	–	–	–	–
CCCN1CCN=C1c1cc2cc(O)ccc2o1	0.7	3.64	15.8	–	–	–	–
Oc1ccc2cc(C3=NCCN3)oc2c1	0.076	11	14.5	5.7	–	–	–
CCCN1CCN=C1c1cc2ccc(O)cc2o1	2.1	1.92	13.8	13.3	–	–	–
Oc1cc2cc(C3=NCCN3)oc2cc1O	5.69	24.21	> 100	–	–	–	–
CCCN1CCN=C1c1cc2cc(O)c(O)cc2o1	28	10.16	> 100	–	–	–	–
Oc1ccc2oc(C3=NCCN3Cc3ccccc3)cc2c1	1.1	4.39	5	6.3	–	–	–
Oc1ccc2cc(C3=NCCN3Cc3ccccc3)oc2c1	5.78	2.08	5.66	5.8	6.3	2	–
Oc1cc2cc(C3=NCCN3Cc3ccccc3)oc2cc1O	10.4	4.43	18.5	11.9	–	–	–
c1ccc2oc(C3=NCCN3)cc2c1	0.0034	–	47	37.7	–	–	–
NCCc1ccc(O)c(O)c1 [DOPAMINE]	–	–	3.9	4.8	–	–	0.00133
N[C@@H](Cc1ccc(O)c(O)c1)C(=O)O [LEVODOPA]	–	–	–	–	5.7	2	–

From ChEMBL document CHEMBL1250524, “Novel imidazoline compounds as partial or full agonists of D2-like dopamine receptors inspired by I2-imidazoline binding sites ligand 2-BFI” (Bioorg Med Chem, 2010)
